Among the data in ChEMBL document CHEMBL3232979, “Discovery of a novel series of orally active nociceptin/orphanin FQ (NOP) receptor antagonists based on a dihydrospiro(piperidine-4,7'-thieno[2,3-c]pyran) scaffold” (J Med Chem, 2014) are Ki, Occ and Stability values, retold here.

Each structure is given as a SMILES string.

Chain of Delta-type opioid receptor (P41143 whole entry): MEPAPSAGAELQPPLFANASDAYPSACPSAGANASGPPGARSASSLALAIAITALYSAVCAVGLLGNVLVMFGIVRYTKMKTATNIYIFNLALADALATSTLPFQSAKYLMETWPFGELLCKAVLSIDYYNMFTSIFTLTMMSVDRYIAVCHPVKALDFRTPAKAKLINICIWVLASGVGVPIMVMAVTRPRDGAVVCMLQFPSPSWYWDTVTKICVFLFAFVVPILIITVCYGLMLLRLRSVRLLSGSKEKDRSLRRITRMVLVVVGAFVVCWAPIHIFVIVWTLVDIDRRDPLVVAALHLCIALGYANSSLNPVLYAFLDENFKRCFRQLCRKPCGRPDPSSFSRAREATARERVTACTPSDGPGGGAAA
Chain of Mu-type opioid receptor (P35372 whole entry): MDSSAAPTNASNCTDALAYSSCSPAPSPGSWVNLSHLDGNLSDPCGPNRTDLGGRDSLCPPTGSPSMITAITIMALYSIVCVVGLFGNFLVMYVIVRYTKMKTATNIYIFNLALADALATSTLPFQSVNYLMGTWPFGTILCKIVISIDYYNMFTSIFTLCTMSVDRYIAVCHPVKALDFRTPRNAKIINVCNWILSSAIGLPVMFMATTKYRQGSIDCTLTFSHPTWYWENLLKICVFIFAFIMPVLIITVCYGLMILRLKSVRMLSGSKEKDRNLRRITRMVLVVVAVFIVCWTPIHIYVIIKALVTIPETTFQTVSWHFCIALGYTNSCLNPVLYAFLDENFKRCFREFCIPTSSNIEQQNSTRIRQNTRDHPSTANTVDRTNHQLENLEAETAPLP
Chain of Kappa-type opioid receptor (P41145 whole entry): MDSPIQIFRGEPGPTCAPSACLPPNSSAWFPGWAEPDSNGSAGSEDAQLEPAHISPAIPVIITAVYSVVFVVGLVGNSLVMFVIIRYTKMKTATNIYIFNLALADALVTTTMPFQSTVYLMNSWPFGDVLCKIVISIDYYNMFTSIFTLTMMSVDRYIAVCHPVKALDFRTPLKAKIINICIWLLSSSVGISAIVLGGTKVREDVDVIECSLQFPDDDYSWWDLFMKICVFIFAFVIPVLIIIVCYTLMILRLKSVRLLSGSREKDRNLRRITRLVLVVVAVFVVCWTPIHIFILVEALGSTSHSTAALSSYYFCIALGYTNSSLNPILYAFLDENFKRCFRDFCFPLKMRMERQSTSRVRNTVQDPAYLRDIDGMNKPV

The first data set addresses Mu-type opioid receptor (Homo sapiens, UniProt P35372). The data set is described as follows: Displacement of [3H]-diprenorphine from human mu opioid receptor after 120 mins by cell based assay. Put shortly: (§1)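 Radioligand binding with [3H]-diprenorphine on membranes from CHO cells overexpressing recombinant human kappa, mu or delta opioid receptor; Ki determined.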
`COCc1cccnc1-n1cc(CN2CCC3(CC2)OCC(F)(F)c2cc(Cl)sc23)c(C)n1.O=C(O)C(O)C(O)C(=O)O`: the Ki was over 375000 pM.

A further data set has as its target Delta-type opioid receptor (Homo sapiens, UniProt P41143). As to the kind of experiment: Displacement of [3H]-diprenorphine from human delta opioid receptor after 120 mins by cell based assay. The method, boiled down:
as §1
As for `COCc1cccnc1-n1cc(CN2CCC3(CC2)OCC(F)(F)c2cc(Cl)sc23)c(C)n1.O=C(O)C(O)C(O)C(=O)O`, the Ki was over 375000 pM.

The next data set has as its target Kappa-type opioid receptor (Homo sapiens, UniProt P41145). As to the kind of experiment: Displacement of [3H]-diprenorphine from human kappa opioid receptor after 120 mins by cell based assay. Put shortly:
as §1
Molecule `COCc1cccnc1-n1cc(CN2CCC3(CC2)OCC(F)(F)c2cc(Cl)sc23)c(C)n1.O=C(O)C(O)C(O)C(=O)O` came in with a Ki of over 375000 pM.

A further data set deals with Nociceptin receptor (Homo sapiens, UniProt P41146). As to the kind of experiment: Displacement of [3H]-nociceptin from human recombinant NOP receptor expressed in CHO cells after 60 mins by scintillation counting. It counts as cell-based.
Chain of Nociceptin receptor (P41146 whole entry): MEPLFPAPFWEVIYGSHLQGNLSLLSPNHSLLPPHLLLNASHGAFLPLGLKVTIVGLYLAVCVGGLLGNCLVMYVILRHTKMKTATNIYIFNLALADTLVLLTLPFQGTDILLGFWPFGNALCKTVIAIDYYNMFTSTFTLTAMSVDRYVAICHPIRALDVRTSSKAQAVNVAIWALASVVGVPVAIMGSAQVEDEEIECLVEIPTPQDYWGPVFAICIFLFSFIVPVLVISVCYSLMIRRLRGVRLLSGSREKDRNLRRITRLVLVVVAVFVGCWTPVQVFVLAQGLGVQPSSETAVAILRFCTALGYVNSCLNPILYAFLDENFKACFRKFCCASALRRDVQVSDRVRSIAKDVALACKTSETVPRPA
`COCc1cccnc1-n1cc(CN2CCC3(CC2)OCCc2cc(F)sc23)c(C)n1`: the Ki is 93.9 pM. Consider `Cc1nn(-c2c(F)cccc2CN(C)C)cc1CN1CCC2(CC1)OCCc1cc(Cl)sc12`, for which the Ki came to 122 pM.

Regarding `Cc1nn(-c2c(F)cccc2CN(C)C)cc1CN1CCC2(CC1)OCCc1cc(F)sc12`, the Ki came to 64.8 pM. For the molecule `Cc1nn(-c2c(F)cccc2C(N)=O)cc1CN1CCC2(CC1)OCCc1cc(F)sc12`, the Ki stood at 95.4 pM. On the same count and under the same terms, the result for `Cc1nn(-c2c(F)cccc2F)cc1CN1CCC2(CC1)OCCc1cc(F)sc12` reads 71.1 pM; that for `Cc1nn(-c2ncccc2F)cc1CN1CCC2(CC1)OCCc1cc(F)sc12`, 139 pM.

Take `COCc1cccnc1-n1cc(CN2CCC3(CC2)OCC(F)(F)c2cc(Cl)sc23)c(C)n1.O=C(O)C(O)C(O)C(=O)O`: the Ki amounted to 185 pM. The same measure, in the same setting: the result for `COCc1cccnc1-n1cc(CN2CCC3(CC2)OCCc2cc(Cl)sc23)c(C)n1` reads 90.8 pM.

The test system of a further data set is Rattus norvegicus. The data set is described as follows: Ex vivo receptor occupancy of NOP receptor in Sprague-Dawley rat brain at 10 mg/kg, po after 24 hrs by LC-MS/MS analysis. Type of data set: functional. The method, boiled down: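 Male Sprague-Dawley rats, 220–300 g, 12 h light:dark cycle, free chow and water. A single oral 10 mg/kg dose or oral vehicle was given. 24 h later, nonlabeled tracer was given as an iv tail-vein bolus at 3 μg/kg. Brain was taken 40 min after tracer (hypothalamus, striatum), homogenized in ACN with 0.1% formic acid, centrifuged, diluted with water and read by LC-MS/MS.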
For `COCc1cccnc1-n1cc(CN2CCC3(CC2)OCC(F)(F)c2cc(Cl)sc23)c(C)n1.O=C(O)C(O)C(O)C(=O)O`, the Occ is listed as 90%.

Tested on in the next data set: not listed separately
The data set is described as follows: Metabolic stability in rat hepatic microsomes assessed as GSH-adduct formation. It counts as ADME, Liver, Microsome. Put shortly: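 GSH trapping: compounds incubated with rat hepatic microsomes and glutathione; metabolite profiling by LC/MS for GSH conjugates.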
In the case of `COCc1cccnc1-n1cc(CN2CCC3(CC2)OCC(F)(F)c2cc(Cl)sc23)c(C)n1.O=C(O)C(O)C(O)C(=O)O`, the Stability result was “Stable”.
